Experimental data taken from PMC5871537 (Molecular pharmaceutics, 2017).
Where “and” joins values, the source holds several entries; their conditions need not be identical. Equal values may be shown once. Values belong to the compound of their own block, whether it stands above or below them.

Key:
[1] = tested on: SS cells (homozygous sickle red blood cells); assay: Antisickling study; format: cell-based, human; details: for inhibition of RBC sickling: hypoxia
How it was run: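 SS patient blood suspensions (20% hematocrit) were preincubated in air with 0, 1, 2 or 5 mM test compound (final DMSO <2%) at 37 °C for 1 h. They were then held under hypoxia (4% O2/96% N2) at 37 °C for 2 h. Aliquots were fixed in 2% glutaraldehyde without air exposure and scored microscopically for sickled cells. % inhibition was calculated against untreated control. Three biological replicates.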

Hb A = Hb A (Homo sapiens, UniProt P69905); assay: Time-dependent Hb adduct formation in normal whole blood; format: in vitro ADME; details: for Hb modification (residual Hb adduct) at 24 h: normal whole blood, 2 mM compound; for remaining activity at 2000 µM: read-out: remaining activity at 24 h
How it was run: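 Normal donor whole blood (30% hematocrit) was incubated with 2 mM test compound at 37 °C for 24 h with shaking at 140 rpm. Aliquots taken at 0.5, 1, 2, 4, 6, 8 and 24 h were mixed 1:1 with sodium cyanoborohydride/borohydride mix (50 mM stock) to fix adducts. Samples were stored at −80 °C, then analysed by cation-exchange HPLC as %Hb modified versus time. Peak was found by visual inspection and AUC0–24 by linear trapezoidal rule.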

[2] = cited from earlier work
Hb = Hb (Homo sapiens, UniProt P69905); assay: Incubation of VZHE004 with Hb for 3 days, UPLC-MS analysis; format: physicochemical; details: incubated with Hb for 3 days
sickle Hb (Hb S) = sickle Hb (Hb S) (Homo sapiens, UniProt P69905); assay: Hb adduct formation study; format: cell-based; details: SS cells, 20% hematocrit, 2 mM compound, mean ± SD of three experiments
How it was run: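 SS cell suspensions (20% hematocrit) were incubated with test compound (final DMSO <2%) in air at 37 °C for 1 h, then under 4% O2/96% N2 at 37 °C for 2 h. Cells were PBS-washed and lysed in hypotonic buffer. Clarified hemolysate was run on weak cation-exchange HPLC, and modified Hb S was taken from elution patterns. Three biological replicates, mean ± SD.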

[3] = at all three concentrations (1, 2 and 5 mM)

SMILES: O=Cc1ccc(COc2ccc(Cl)cc2)o1 [5-CMFC, 5-((4-chlorophenoxy)methyl)-2-furan carbaldehyde]
inhibition of RBC sickling [1, 3]: < 10%

SMILES: O=Cc1ccc(CO)o1 [5-HMF, 5-hydroxymethyl-2-furfural, reference compound]
Hb modification (residual Hb adduct) at 24 h (Hb A): ~ 2% and 1.1%
remaining activity at 2000 µM (Hb A): ~8%
plasma half-life [2]: ~ 1 h

SMILES: O=Cc1ccc(COc2ccccc2[N+](=O)[O-])o1 [5-NMFC, 5-((2-nitrophenoxy)methyl)-2-furan carbaldehyde]
inhibition of RBC sickling [1, 3]: < 10%
Hb modification (residual Hb adduct) at 24 h (Hb A): ~ 7%
remaining activity at 2000 µM (Hb A): ~29%

SMILES: O=Cc1ccc(COc2ccccc2)o1 [5-PMFC, 5-(Phenoxymethyl)-2-furan carbaldehyde]
Hb modification (residual Hb adduct) at 24 h (Hb A): ~ 7%
remaining activity at 2000 µM (Hb A): ~29%

SMILES: CC(=O)OCc1ccc(C=O)o1 [VZHE004, (5-Formylfuran-2-yl)methyl Acetate]
stability against hydrolytic cleavage of the ester (UPLC–MS) (Hb): intact

SMILES: COCc1ccc(C=O)o1 [VZHE005, 5-(Methoxymethyl)-2-furan Carboxadehyde]
modified Hb (%) (sickle Hb (Hb S)): 35.3 ± 11.6%

SMILES: CC(C)(C)OC(=O)OCc1ccc(C=O)o1 [VZHE006, tert-Butyl((5-formylfuran-2-yl)methyl) Carbonate]
modified Hb (%) (sickle Hb (Hb S)): 50.0 ± 3.0%
fold antisickling potency over the other three esters and 5-HMF ([1]; 2 mM compound): roughly 3 fold
inhibition of RBC sickling ([1]; 5 mM compound): > 95%

SMILES: COP(=O)(OC)OCc1ccc(C=O)o1 [VZHE014, (5-Formylfuran-2-yl)methyl Dimethyl Phosphate]
modified Hb (%) (sickle Hb (Hb S)): 19.7 ± 6.3%
inhibition of RBC sickling ([1]; 5 mM compound): 43% and ~ 40%

The next lines start with results.

modified Hb (%) (sickle Hb (Hb S)): 40.4 ± 3.9%
SMILES: CCOCc1ccc(C=O)o1 [VZHE011, 5-(Ethoxymethyl)-2-furan Carboxadehyde]

modified Hb (%) (sickle Hb (Hb S)): 39.7 ± 8.2%
SMILES: CCCOCc1ccc(C=O)o1 [VZHE015, 5-(Propoxymethyl)-2-furan Carboxadehyde]

modified Hb (%) (sickle Hb (Hb S)): 36.4 ± 9.7%
SMILES: CC(C)OCc1ccc(C=O)o1 [VZHE016, 5-(Isopropoxymethyl)-2-furan Carboxadehyde]
inhibition of RBC sickling ([1]; 5 mM compound): < 10%
